Activity calls are given as the source filed them. The calls are words filed in the database; no cut-off is given here.

Test [1] deals with Metabotropic glutamate receptor 2 (Homo sapiens) (UniProt Q14416). Description: Agonist activity at mGlu2 receptor (unknown origin) assessed as IP1 accumulation preincubated with 3 uM LY341495 for 20 mins followed by addition of 1 mM of compound by IP-One functional assay. The procedure, abridged: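 Single-dose test in HEK293 cells cotransfected with rat receptor, chimeric Gi/Gq and EAAC1. Cells were pretreated with 3 μM LY341495 for 20 min at 37 °C, washed twice, then stimulated with 1 mM compound. IP1 was read by HTRF 24 h post-transfection. Comparison was against vehicle by one-way ANOVA with Dunnett's test.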
Sequence of Metabotropic glutamate receptor 2 (Homo sapiens) (Q14416 19-872 limits assumed): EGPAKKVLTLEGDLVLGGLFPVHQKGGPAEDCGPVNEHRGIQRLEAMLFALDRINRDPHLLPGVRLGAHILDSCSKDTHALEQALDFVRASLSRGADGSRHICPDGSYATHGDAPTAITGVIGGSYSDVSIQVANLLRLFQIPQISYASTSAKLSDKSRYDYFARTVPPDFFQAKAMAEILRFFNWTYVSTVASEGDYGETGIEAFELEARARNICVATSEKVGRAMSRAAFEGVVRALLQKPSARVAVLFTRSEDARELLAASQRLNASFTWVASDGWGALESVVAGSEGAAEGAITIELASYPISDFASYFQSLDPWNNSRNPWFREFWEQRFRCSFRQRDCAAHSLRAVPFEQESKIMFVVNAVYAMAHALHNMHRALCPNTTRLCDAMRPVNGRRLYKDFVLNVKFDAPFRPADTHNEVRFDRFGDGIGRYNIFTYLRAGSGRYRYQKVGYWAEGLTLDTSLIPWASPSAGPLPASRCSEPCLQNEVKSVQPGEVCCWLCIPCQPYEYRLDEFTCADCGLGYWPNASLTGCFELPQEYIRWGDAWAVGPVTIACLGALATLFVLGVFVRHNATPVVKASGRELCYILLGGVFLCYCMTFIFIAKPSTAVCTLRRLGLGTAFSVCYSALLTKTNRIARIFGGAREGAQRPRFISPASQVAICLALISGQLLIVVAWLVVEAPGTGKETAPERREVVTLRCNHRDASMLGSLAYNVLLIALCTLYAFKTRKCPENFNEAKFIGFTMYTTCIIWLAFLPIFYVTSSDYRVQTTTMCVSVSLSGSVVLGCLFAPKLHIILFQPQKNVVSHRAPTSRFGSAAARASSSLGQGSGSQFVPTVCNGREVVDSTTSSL

For test [2], the target named is T1, Metabotropic glutamate receptor 1 (Rattus norvegicus, UniProt P23385). Put plainly: Agonist activity at rat mGlu1 receptor expressed in HEK293 cells by intracellular Ca2+ mobilization assay. In kind it is functional, cell-based. Background: Calcium assays in cells follow changes in intracellular calcium, usually with a dye or a luminescent sensor.
The target of test [3] is T2, Metabotropic glutamate receptor 5 (Rattus norvegicus, UniProt P31424). Put plainly: Agonist activity at rat mGlu5 receptor expressed in HEK293 cells by intracellular Ca2+ mobilization assay. Type of test: functional, cell-based.
In test [4] the target is T3, Metabotropic glutamate receptor 2 (Rattus norvegicus, UniProt P31421). Put plainly: Agonist activity at rat mGlu2 receptor expressed in HEK293 cells by [35S]GTP-gamma binding assay. Type of test: cell-based.
T3 sequence (P31421 whole entry): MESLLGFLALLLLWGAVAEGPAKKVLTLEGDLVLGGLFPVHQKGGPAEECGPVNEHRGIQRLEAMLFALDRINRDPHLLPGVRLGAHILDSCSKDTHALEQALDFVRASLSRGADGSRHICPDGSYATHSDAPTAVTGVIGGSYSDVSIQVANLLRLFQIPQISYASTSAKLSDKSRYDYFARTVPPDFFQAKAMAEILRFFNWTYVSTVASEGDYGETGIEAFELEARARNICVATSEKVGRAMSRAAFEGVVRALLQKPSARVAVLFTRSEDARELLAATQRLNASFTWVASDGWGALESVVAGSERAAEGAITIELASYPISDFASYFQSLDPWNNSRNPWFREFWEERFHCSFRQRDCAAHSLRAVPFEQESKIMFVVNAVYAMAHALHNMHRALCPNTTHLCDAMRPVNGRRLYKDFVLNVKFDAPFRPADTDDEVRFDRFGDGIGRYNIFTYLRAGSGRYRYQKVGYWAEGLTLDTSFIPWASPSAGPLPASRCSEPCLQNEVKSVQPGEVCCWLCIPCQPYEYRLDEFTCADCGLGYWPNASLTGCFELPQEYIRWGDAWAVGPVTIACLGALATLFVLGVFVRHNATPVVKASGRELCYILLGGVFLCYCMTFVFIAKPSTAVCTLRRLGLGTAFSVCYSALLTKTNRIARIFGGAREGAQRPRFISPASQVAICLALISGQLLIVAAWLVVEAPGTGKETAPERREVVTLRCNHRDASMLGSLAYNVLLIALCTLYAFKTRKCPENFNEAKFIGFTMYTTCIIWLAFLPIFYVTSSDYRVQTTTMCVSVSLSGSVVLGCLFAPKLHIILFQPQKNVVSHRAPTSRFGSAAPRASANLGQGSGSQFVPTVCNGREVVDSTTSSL
The target of test [5] is T4, Metabotropic glutamate receptor 3 (Rattus norvegicus, UniProt P31422). Put plainly: Agonist activity at rat mGlu3 receptor expressed in HEK293 cells by [35S]GTP-gamma binding assay. In kind it is cell-based.
For test [6], the target named is T5, Metabotropic glutamate receptor 4 (Rattus norvegicus, UniProt P31423). Description: Agonist activity at rat mGlu4 receptor expressed in HEK293 cells assessed as inhibition of forskolin stimulated cAMP production. Type of test: functional, cell-based. On the technique in general: Changes in cAMP serve as a functional read-out for many G protein-coupled receptors.

Test [7] has as its target Metabotropic glutamate receptor 7 (Homo sapiens, UniProt Q14831). Put plainly: Agonist activity at human mGlu7 receptor expressed in HEK293 assessed as inhibition of forskolin stimulated cAMP production. In kind it is functional, cell-based.
The target in test [8] is T1, Metabotropic glutamate receptor 1. Put plainly: Agonist activity at rat mGlu1 receptor expressed in HEK293 cells assessed as IP1 accumulation by IP-One functional assay. In kind it is cell-based. The procedure, abridged: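 Rat group I receptor transiently electroporated into HEK293 with the EAAC1 glutamate transporter; medium switched to Glutamax at least 2 h before stimulation. IP1 was read by HTRF (IP-One kit) 24 h after transfection. Runs were at least in duplicate, with EC50 ± SEM from n = 4−6 experiments.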

Test [9] has as its target T2, Metabotropic glutamate receptor 5. Description: Agonist activity at rat mGlu5 receptor expressed in HEK293 cells assessed as IP1 accumulation by IP-One functional assay. In kind it is cell-based.
Test [10] deals with T3, Metabotropic glutamate receptor 2. Put plainly: Agonist activity at rat mGlu2 receptor expressed in HEK293 cells assessed as IP1 accumulation by IP-One functional assay. Type of test: cell-based. Put shortly:
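HEK293 cells were transiently electroporated with the rat receptor plus a chimeric Gi/Gq protein for PLC coupling and EAAC1. Medium was replaced by Glutamax at least 2 h before agonist. IP1 accumulation was measured by HTRF 24 h post-transfection, at least in duplicate.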

Test [11] concerns the target T5, Metabotropic glutamate receptor 4. Description: Agonist activity at rat mGlu4 receptor expressed in HEK293 cells assessed as IP1 accumulation by IP-One functional assay. Type of test: cell-based. Put shortly: (§1)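 HEK293 cells were transiently electroporated with the rat receptor plus a chimeric Gi/Gq protein for PLC coupling and EAAC1. Medium was replaced by Glutamax at least 2 h before agonist. IP1 accumulation was measured by HTRF 24 h post-transfection, at least in duplicate. EC50 ± SEM came from n = 4−6 experiments.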

Test [12] has as its target Metabotropic glutamate receptor 6 (Rattus norvegicus, UniProt P35349). Put plainly: Agonist activity at rat mGlu6 receptor expressed in HEK293 cells assessed as IP1 accumulation by IP-One functional assay. In kind it is cell-based. Put shortly:
as §1

Test [13] deals with Metabotropic glutamate receptor 7 (Rattus norvegicus, UniProt P35400). Put plainly: Agonist activity at rat mGlu7 receptor expressed in HEK293 cells assessed as IP1 accumulation by IP-One functional assay. In kind it is cell-based. Put shortly:
as §1

Test [14] concerns the target Metabotropic glutamate receptor 8 (Rattus norvegicus, UniProt P70579). Put plainly: Agonist activity at rat mGlu8 receptor expressed in HEK293 cells assessed as IP1 accumulation by IP-One functional assay. Type of test: cell-based. Put shortly:
as §1

The target of test [15] is T3, Metabotropic glutamate receptor 2. Description: Agonist activity at rat mGlu2 receptor by FRET based mGlu sensor assay. Put shortly: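 Receptor carried an N-terminal SNAP-tag and was transfected into HEK293 cells. At 24 h, surface receptors were labelled for 1 h with 100 nM SNAP-Lumi4-Tb (donor) and 60 nM SNAP Green (acceptor), washed three times, then drug was added. Time-resolved FRET was recorded at 520 nm, at least in duplicate.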

Test [16] addresses T4, Metabotropic glutamate receptor 3. Description: Agonist activity at rat mGlu3 receptor by FRET based mGlu sensor assay. Put shortly: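 Receptor carried an N-terminal SNAP-tag and was transfected into HEK293 cells. At 24 h, surface receptors were labelled for 1 h with 100 nM SNAP-Lumi4-Tb (donor) and 60 nM SNAP Green (acceptor), washed three times, then drug was added. Time-resolved FRET was recorded at 520 nm, at least in duplicate. EC50 ± SEM came from n = 4−6 experiments.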

The nature of test [17]: Displacement of [3H]AMPA from rat synaptosome AMPA receptor after 30 mins by microplate scintillation counter analysis. A general note: Loss of bound radioactivity is the signal in a displacement assay; it reports binding, not function.
A short description of test [18]: Displacement of [3H]KA from rat synaptosome KA receptor after 60 mins by microplate scintillation counter analysis.
In test [19] the target is T6, Excitatory amino acid transporter 1 (Homo sapiens, UniProt P43003). Put plainly: Inhibition of human EAAT1 assessed as [3H]Asp uptake.
In test [20] the target is T6, Excitatory amino acid transporter 1. Description: Substrate activity at human EAAT1 assessed as [3H]Asp uptake measured up to 300 uM.
The target of test [21] is T7, Excitatory amino acid transporter 2 (Homo sapiens, UniProt P43004). Put plainly: Inhibition of human EAAT2 assessed as [3H]Asp uptake.
T7 sequence (P43004 whole entry): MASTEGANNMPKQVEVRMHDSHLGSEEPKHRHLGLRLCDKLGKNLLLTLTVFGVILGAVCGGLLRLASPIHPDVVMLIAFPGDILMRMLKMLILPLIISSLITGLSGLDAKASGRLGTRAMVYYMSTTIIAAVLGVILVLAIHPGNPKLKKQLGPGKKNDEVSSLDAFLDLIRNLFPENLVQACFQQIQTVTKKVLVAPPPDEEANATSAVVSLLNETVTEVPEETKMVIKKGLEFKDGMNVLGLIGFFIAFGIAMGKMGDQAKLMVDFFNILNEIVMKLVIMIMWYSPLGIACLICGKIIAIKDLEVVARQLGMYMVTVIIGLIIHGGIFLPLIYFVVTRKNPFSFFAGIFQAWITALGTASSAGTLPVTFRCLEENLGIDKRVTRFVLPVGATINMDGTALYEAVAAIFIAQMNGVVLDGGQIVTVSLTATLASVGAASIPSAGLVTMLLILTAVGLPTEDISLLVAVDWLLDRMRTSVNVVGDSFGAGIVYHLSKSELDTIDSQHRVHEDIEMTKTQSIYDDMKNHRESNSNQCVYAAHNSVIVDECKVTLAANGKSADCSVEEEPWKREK
Test [22] deals with T7, Excitatory amino acid transporter 2. Put plainly: Substrate activity at human EAAT2 assessed as [3H]Asp uptake measured up to 300 uM.
The target of test [23] is T8, Excitatory amino acid transporter 3 (Homo sapiens, UniProt P43005).
T8 sequence (P43005 whole entry): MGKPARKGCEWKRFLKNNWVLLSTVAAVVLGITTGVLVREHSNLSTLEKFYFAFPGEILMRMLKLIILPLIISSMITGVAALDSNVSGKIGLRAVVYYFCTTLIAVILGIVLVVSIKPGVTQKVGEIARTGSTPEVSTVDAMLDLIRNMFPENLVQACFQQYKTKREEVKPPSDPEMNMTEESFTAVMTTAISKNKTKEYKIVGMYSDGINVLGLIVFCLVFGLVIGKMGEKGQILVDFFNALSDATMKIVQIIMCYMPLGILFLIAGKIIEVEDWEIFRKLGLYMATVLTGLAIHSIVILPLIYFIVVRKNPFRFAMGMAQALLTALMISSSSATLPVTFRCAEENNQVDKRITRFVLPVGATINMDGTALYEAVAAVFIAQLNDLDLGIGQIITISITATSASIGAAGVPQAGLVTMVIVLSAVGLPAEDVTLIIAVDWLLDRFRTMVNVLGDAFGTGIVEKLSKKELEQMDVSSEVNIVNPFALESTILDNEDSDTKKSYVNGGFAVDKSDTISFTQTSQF
Description: Inhibition of human EAAT3 assessed as [3H]Asp uptake.

Test [24] addresses Metabotropic glutamate receptor 3 (Rattus norvegicus) (UniProt P31422). Put plainly: Agonist activity at mGlu3 receptor (rat) assessed as IP1 accumulation preincubated with 3 uM LY341495 for 20 mins followed by addition of 1 mM of compound by IP-One functional assay.
The target of test [25] is Glutamate NMDA receptor. Put plainly: Displacement of [3H]CGP from rat synaptosome NMDA receptor after 60 mins by microplate scintillation counter analysis. In kind it is protein-complex assay.

Sequence of Metabotropic glutamate receptor 6 (P35349 whole entry): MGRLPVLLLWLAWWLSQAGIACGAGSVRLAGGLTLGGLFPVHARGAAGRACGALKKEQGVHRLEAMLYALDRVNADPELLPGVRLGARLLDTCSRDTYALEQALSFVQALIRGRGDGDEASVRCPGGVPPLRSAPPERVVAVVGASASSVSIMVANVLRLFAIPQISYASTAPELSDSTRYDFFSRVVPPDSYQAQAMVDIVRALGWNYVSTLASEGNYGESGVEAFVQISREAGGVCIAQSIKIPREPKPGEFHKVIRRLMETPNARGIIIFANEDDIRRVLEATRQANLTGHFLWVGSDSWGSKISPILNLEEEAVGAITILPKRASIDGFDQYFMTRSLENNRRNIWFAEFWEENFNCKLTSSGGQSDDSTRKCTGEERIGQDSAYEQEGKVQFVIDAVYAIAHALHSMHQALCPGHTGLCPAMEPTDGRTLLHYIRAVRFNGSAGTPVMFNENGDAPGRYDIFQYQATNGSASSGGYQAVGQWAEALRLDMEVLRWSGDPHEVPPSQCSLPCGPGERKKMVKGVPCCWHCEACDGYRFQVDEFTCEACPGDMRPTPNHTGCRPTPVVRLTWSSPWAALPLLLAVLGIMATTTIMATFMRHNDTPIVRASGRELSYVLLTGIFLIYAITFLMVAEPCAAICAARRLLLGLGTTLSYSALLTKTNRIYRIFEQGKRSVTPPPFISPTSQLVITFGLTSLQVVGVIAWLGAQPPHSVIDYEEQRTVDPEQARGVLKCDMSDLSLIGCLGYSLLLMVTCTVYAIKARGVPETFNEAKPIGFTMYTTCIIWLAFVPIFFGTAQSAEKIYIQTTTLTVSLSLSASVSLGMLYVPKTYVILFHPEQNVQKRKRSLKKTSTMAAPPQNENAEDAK
Sequence of Metabotropic glutamate receptor 8 (P70579 whole entry): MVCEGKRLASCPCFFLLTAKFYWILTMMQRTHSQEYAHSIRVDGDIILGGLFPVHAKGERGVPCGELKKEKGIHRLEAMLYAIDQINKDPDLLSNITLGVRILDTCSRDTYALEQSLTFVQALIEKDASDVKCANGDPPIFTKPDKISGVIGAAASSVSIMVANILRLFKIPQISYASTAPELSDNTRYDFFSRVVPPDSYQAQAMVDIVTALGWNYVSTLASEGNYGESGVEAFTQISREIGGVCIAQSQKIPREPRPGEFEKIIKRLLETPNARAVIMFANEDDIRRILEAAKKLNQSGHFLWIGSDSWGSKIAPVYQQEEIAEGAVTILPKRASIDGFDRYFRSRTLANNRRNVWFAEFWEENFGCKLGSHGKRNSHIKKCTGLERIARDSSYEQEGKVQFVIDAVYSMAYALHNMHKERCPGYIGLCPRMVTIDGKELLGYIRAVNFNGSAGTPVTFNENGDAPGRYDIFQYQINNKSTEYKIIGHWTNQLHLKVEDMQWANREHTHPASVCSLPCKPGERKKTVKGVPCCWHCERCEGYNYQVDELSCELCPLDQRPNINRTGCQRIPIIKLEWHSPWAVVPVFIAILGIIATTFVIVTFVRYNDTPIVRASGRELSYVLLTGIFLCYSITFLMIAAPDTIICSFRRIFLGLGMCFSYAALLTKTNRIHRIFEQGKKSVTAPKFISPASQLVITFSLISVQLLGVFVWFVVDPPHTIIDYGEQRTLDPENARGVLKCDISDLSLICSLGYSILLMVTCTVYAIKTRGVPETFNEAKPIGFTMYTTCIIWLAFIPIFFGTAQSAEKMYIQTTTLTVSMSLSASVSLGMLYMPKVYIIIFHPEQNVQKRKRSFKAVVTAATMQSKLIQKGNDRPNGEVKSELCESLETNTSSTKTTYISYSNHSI
Sequence of Metabotropic glutamate receptor 7 (Rattus norvegicus, UniProt P35400) (P35400 whole entry): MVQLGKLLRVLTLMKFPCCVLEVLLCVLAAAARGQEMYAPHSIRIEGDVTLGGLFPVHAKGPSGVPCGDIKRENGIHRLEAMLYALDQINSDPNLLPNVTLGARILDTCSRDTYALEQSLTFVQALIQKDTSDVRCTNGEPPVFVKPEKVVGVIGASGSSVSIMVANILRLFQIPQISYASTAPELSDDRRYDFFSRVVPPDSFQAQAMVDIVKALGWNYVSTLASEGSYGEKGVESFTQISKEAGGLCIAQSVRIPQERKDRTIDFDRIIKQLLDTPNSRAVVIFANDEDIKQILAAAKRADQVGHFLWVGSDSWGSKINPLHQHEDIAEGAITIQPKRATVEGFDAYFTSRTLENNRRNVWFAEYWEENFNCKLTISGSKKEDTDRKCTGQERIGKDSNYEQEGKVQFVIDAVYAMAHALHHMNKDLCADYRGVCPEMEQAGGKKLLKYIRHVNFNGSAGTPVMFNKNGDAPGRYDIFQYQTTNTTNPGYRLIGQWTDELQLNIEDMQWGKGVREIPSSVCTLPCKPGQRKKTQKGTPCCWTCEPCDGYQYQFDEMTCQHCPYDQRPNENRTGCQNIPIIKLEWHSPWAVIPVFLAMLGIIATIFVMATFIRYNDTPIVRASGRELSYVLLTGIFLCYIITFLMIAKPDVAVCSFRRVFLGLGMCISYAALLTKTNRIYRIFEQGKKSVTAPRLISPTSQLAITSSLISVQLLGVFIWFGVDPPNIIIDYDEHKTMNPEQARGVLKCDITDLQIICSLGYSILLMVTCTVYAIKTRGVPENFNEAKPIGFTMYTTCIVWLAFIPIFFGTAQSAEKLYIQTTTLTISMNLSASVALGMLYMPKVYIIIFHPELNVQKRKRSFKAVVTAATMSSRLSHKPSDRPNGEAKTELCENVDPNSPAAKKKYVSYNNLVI
Sequence of Metabotropic glutamate receptor 7 (Homo sapiens, UniProt Q14831) (Q14831 whole entry): as the sequence (P35400 whole entry) above, with G5R, V27A, H454N, T488S, S520A, N578D counted along it

One may read the IC50 as the concentration needed to halve the response being measured. For `N[C@@H](C[C@@H](CCC(=O)O)C(=O)O)C(=O)O`, in [1], the outcome was Active. Further, the EC50 in test [2] is greater than 1000 µM; in test [3], greater than 1000 µM; in test [4] (read-out: EC50), 1.63 µM; in test [4] (read-out: pEC50 (converted)) it was 1.66 µM; in test [5] it was 348 µM; in test [6] it was greater than 1000 µM. Also, the EC50 in test [7] was greater than 1000 µM; in test [8], greater than 1000 µM; in test [9], greater than 1000 µM; in [10], 34.2 µM; in test [11], no less than 100 µM; in test [12], greater than 1000 µM. In addition, the EC50 in test [13] was greater than 1000 µM; in [14], greater than 1000 µM; in test [15] it was 120 µM; in test [16], greater than 1000 µM. Also, the IC50 is greater than 100 µM in [17]; greater than 100 µM in [18]; greater than 300 µM in test [19]; greater than 300 µM in test [21]; greater than 300 µM in test [23]. The result in [20], in [22] and in [24] was inactive.
What is called Ki is a measure of affinity in units of concentration, obtained from inhibition or displacement. Higher therefore signals a looser hold on the target. Regarding `N[C@@H](C[C@]1(C(=O)O)C[C@@H]1C(=O)O)C(=O)O`, the outcome in test [1] was Active. Also, the EC50 was greater than 1000 µM in [8]; greater than 1000 µM in test [9]; 33.7 µM in test [10]; greater than 1000 µM in test [11]; greater than 1000 µM in test [12]; greater than 1000 µM in test [13]. Also, the figures for the EC50 in test [14], in test [15] and in test [16] were greater than 1000 µM, 119 µM and greater than 1000 µM, respectively. The IC50 in [17] was greater than 100 µM; in test [18], greater than 100 µM; in test [19] it was greater than 300 µM; in test [21] it was greater than 300 µM; in test [23], greater than 300 µM. In [25], this compound came in with a Ki greater than 100 µM. Further, the result in test [20], in test [22] and in test [24] was inactive.
As to `N[C@@H](C[C@]1(C(=O)O)C[C@H]1C(=O)O)C(=O)O`, in test [1], the outcome was Active. In addition, the EC50 in [8] was greater than 1000 µM; in [9], greater than 1000 µM; in test [10] it was 145 µM; in test [11] it was 0.13 µM; in [12], 0.49 µM; in test [13], 120 µM. For the same compound, the EC50 in test [14] is 0.68 µM; in test [15], greater than 1000 µM; in [16], greater than 1000 µM. Further, the IC50 in [17] is greater than 100 µM; in [18] it was greater than 100 µM; in test [19] it was greater than 300 µM; in test [21] it was greater than 300 µM; in test [23] it was greater than 300 µM. The affinity in test [25], expressed as Ki, was 13 µM. Besides, the outcome in test [20], in [22] and in [24] was inactive.

The values are drawn from ChEMBL document CHEMBL3784960, “New 4-Functionalized Glutamate Analogues Are Selective Agonists at Metabotropic Glutamate Receptor Subtype 2 or Selective Agonists at Metabotropic Glutamate Receptor Group III” (J Med Chem, 2016).
